Test [1] relates to Hepatitis C virus. As to the kind of experiment: Inhibition of hepatitis C virus RNA replication in a subgenomic replicon cell line. In kind it is functional, organism-based, Hepacivirus hominis. The method, boiled down:
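HCV subgenomic replicon cells exposed to compound for 48 h; relative HCV replicon RNA then measured by luciferase reporter assay.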
Background: In antiviral work, replicon cells carry a viral genome segment that copies itself.

In test [2] the test system is Hepatitis C virus. As to the kind of experiment: Cytotoxicity concentration to inhibit hepatitis C virus RNA replication in a subgenomic replicon cell line. It counts as functional, Hepacivirus hominis. The method, boiled down:
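MTS assay run on samples set up in parallel with the HCV subgenomic replicon cultures.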

This passage reports EC50 and CC50 results from ChEMBL document CHEMBL1144291, “Synthesis of 9-(2-beta-C-methyl-beta-d-ribofuranosyl)-6-substituted purine derivatives as inhibitors of HCV RNA replication” (Bioorg Med Chem Lett, 2005).

What is called EC50 is the concentration at which the effect is half-maximal. For orientation: CC50 means the concentration that lowers cell viability or growth by half. A low value points to harm at low concentration.

As to `CCNc1ncnc2c1ncn2C1O[C@H](CO)[C@@H](O)[C@@]1(C)O` (stereo not given in full), it took 8 µM to reach a half-maximal effect with Hepatitis C virus [1] (EC50). Moreover, the midpoint of cytotoxicity in the test on Hepatitis C virus [2], the CC50, lay at 300 µM.
On to `C[C@]1(O)C(n2cnc3c(N4CCCS4)ncnc32)O[C@H](CO)[C@H]1O` (stereo not given in full), for which, in the test on Hepatitis C virus [1], the EC50 was 15 µM. The same molecule displayed a CC50 in the test on Hepatitis C virus [2] of 200 µM.
The molecule `CC(CNC1=NCNc2c1ncn2C1O[C@H](CO)[C@@H](O)[C@@]1(C)O)c1ccccc1` (stereo not given in full) displayed an EC50 with Hepatitis C virus [1] of 25 µM. Further, the midpoint of cytotoxicity with Hepatitis C virus [2], the CC50, lay at 300 µM.
As for `C[C@]1(O)C(n2cnc3c(-c4cccs4)ncnc32)O[C@H](CO)[C@H]1O` (stereo not given in full), in the test with Hepatitis C virus [1], the 50% effective concentration (EC50) is 80 µM. In the test with Hepatitis C virus [2], this molecule gave a CC50 of 200 µM.
In the test on Hepatitis C virus [1], `CNCCN(C)c1ncnc2c1ncn2C1O[C@H](CO)[C@@H](O)[C@@]1(C)O` (stereo not given in full) returned an EC50 of 200 µM. Further, in the test on Hepatitis C virus [2], half-maximal cytotoxicity (CC50) was put at 300 µM.
In the same order, the values of `CSc1cccc(Nc2ncnc3c2ncn3C2O[C@H](CO)[C@@H](O)[C@@]2(C)O)c1` (stereo not given in full) are 300 µM and 300 µM.
In the same order, the values of `C[C@]1(O)C(n2cnc3c(NCCC(N)=O)ncnc32)O[C@H](CO)[C@H]1O` (stereo not given in full) are 150 µM and 300 µM.
`C[C@]1(O)C(n2cnc3c(N(O)C(=O)OCc4ccccc4)ncnc32)O[C@H](CO)[C@H]1O` (stereo not given in full) showed an EC50 in the test with Hepatitis C virus [1] of 20 µM. In the test with Hepatitis C virus [2], the CC50 stood at 300 µM.
In the test with Hepatitis C virus [1], `C[C@]1(O)C(n2cnc3c(C(=N)S)ncnc32)O[C@H](CO)[C@H]1O` (stereo not given in full) came in with an EC50 of 120 µM. In addition, in the test on Hepatitis C virus [2], the midpoint of cytotoxicity, the CC50, lay at 300 µM.
`COC(=O)N(O)c1ncnc2c1ncn2C1O[C@H](CO)[C@@H](O)[C@@]1(C)O` (stereo not given in full) gave a concentration giving a half-maximal response (EC50) in the test on Hepatitis C virus [1] of 3 µM. In the test on Hepatitis C virus [2], the CC50 was 250 µM.
Regarding `C[C@]1(O)C(n2cnc3c(-c4ccco4)ncnc32)O[C@H](CO)[C@H]1O` (stereo not given in full), the EC50 in the test with Hepatitis C virus [1] turned out to be 275 µM. This molecule had a CC50 with Hepatitis C virus [2] of 300 µM.
`C[C@]1(O)C(n2cnc3c(NCC4CCCO4)ncnc32)O[C@H](CO)[C@H]1O` (stereo not given in full) returned a concentration giving a half-maximal response (EC50) with Hepatitis C virus [1] of 300 µM. In the test on Hepatitis C virus [2], this molecule showed a CC50 of 300 µM.
With `C[C@]1(O)C(n2cnc3c(NO)ncnc32)O[C@H](CO)[C@H]1O` (stereo not given in full), in the test with Hepatitis C virus [1], it took 1.8 µM to reach a half-maximal effect (EC50). In the test with Hepatitis C virus [2], this molecule gave a CC50 of 300 µM.
On to `CCNC(=O)N(O)c1ncnc2c1ncn2C1O[C@H](CO)[C@@H](O)[C@@]1(C)O` (stereo not given in full), for which the EC50 with Hepatitis C virus [1] came to 2.2 µM. Further, the CC50 in the test on Hepatitis C virus [2] is 200 µM.
In the test with Hepatitis C virus [1], `CCNC(=O)N(O)C1=NCNc2c1ncn2C1O[C@H](CO)[C@@H](O)[C@@]1(C)O` (stereo not given in full) yielded an EC50 of 200 µM. The CC50 in the test with Hepatitis C virus [2] is 300 µM.
For `C[C@@]1(O)[C@H](O)[C@@H](CO)O[C@H]1n1cnc2c(N)ncnc21` the same measures were 0.3 µM and 300 µM.
For `C[C@]1(O)C(n2cnc3c(C(=N)N)ncnc32)O[C@H](CO)[C@H]1O` (stereo not given in full) the same measures were 100 µM and 300 µM.
In the same order, the values of `C[C@]1(O)C(n2cnc3c(NOCCO)ncnc32)O[C@H](CO)[C@H]1O` (stereo not given in full) are 80 µM and 300 µM.
`CNc1ncnc2c1ncn2C1O[C@H](CO)[C@@H](O)[C@@]1(C)O` (stereo not given in full) registered an EC50 in the test with Hepatitis C virus [1] of 1 µM. The molecule also showed a CC50 with Hepatitis C virus [2] of 300 µM.
In turn, `C[C@]1(O)C(n2cnc3c(-c4ccsc4)ncnc32)O[C@H](CO)[C@H]1O` (stereo not given in full) showed an EC50 with Hepatitis C virus [1] of 300 µM. In addition, it took 300 µM to reach half-maximal cytotoxicity in the test with Hepatitis C virus [2] (CC50).
Molecule `CCNC(=O)N(OC)c1ncnc2c1ncn2C1O[C@H](CO)[C@@H](O)[C@@]1(C)O` (stereo not given in full) gave an EC50 in the test with Hepatitis C virus [1] of 80 µM. Also, the CC50 with Hepatitis C virus [2] amounted to 300 µM.
In the test on Hepatitis C virus [1], `COc1ncnc2c1ncn2C1O[C@H](CO)[C@@H](O)[C@@]1(C)O` (stereo not given in full) displayed an EC50 of 9 µM. Moreover, it took 300 µM to reach half-maximal cytotoxicity with Hepatitis C virus [2] (CC50).
For `C[C@]1(O)C(n2cnc3c2NCN=C3N(CCO)CCO)O[C@H](CO)[C@H]1O` (stereo not given in full) the same measures were 20 µM and 300 µM.
For `C[C@]1(O)C(n2cnc3c(NCCN)ncnc32)O[C@H](CO)[C@H]1O` (stereo not given in full) the same measures were 25 µM and 300 µM.
With `C[C@]1(O)C(n2cnc3c2NCN=C3NOCCO)O[C@H](CO)[C@H]1O` (stereo not given in full), the response with Hepatitis C virus [1] was half-maximal at 80 µM (EC50). The same molecule had a half-maximal cytotoxic concentration (CC50) with Hepatitis C virus [2] of 300 µM.
In the case of `CON(C)c1ncnc2c1ncn2C1O[C@H](CO)[C@@H](O)[C@@]1(C)O` (stereo not given in full), the EC50 in the test with Hepatitis C virus [1] turned out to be 33 µM. In the test on Hepatitis C virus [2], this molecule returned a CC50 of 300 µM.
For `CCC(=O)N(O)c1ncnc2c1ncn2C1O[C@H](CO)[C@@H](O)[C@@]1(C)O` (stereo not given in full) the same measures were 3.3 µM and 300 µM.
Turning to `CN(C)c1ncnc2c1ncn2C1O[C@H](CO)[C@@H](O)[C@@]1(C)O` (stereo not given in full), the EC50 in the test on Hepatitis C virus [1] was 9 µM. In the test with Hepatitis C virus [2], this molecule showed a half-maximal cytotoxic concentration (CC50) of 300 µM.
In turn, `CC(C)NC(=O)N(O)c1ncnc2c1ncn2C1O[C@H](CO)[C@@H](O)[C@@]1(C)O` (stereo not given in full) registered an EC50 in the test on Hepatitis C virus [1] of 6 µM. The molecule further yielded a CC50 in the test with Hepatitis C virus [2] of 300 µM.
In the test on Hepatitis C virus [1], `C[C@]1(O)C(n2cnc3c(O)ncnc32)O[C@H](CO)[C@H]1O` (stereo not given in full) had an EC50 of 8 µM. Also, the CC50 with Hepatitis C virus [2] came out at 300 µM.
`CC1(C)OCC(CNc2ncnc3c2ncn3C2O[C@H](CO)[C@@H](O)[C@@]2(C)O)O1` (stereo not given in full) had an EC50 in the test on Hepatitis C virus [1] of 300 µM. This molecule displayed a CC50 with Hepatitis C virus [2] of 300 µM.
Turning to `C[C@]1(O)C(n2cnc3c(N(O)C(=O)Nc4ccccc4)ncnc32)O[C@H](CO)[C@H]1O` (stereo not given in full), the EC50 in the test on Hepatitis C virus [1] was 1.8 µM. The molecule also showed a CC50 in the test with Hepatitis C virus [2] of 300 µM.
Molecule `CCOc1ncnc2c1ncn2C1O[C@H](COP(=O)(OCCSC(C)=O)OCCSC(C)=O)[C@@H](O)[C@@]1(C)O` (stereo not given in full) gave an EC50 with Hepatitis C virus [1] of 0.08 µM. In the test with Hepatitis C virus [2], this molecule had a CC50 of 300 µM.
Consider `CONc1ncnc2c1ncn2C1O[C@H](CO)[C@@H](O)[C@@]1(C)O` (stereo not given in full), for which the EC50 in the test on Hepatitis C virus [1] was found to be 4 µM. In the test with Hepatitis C virus [2], this molecule registered a CC50 of 300 µM.
Consider `C[C@]1(O)C(n2cnc3c(C(=N)NO)ncnc32)O[C@H](CO)[C@H]1O` (stereo not given in full), for which a half-maximal effect in the test with Hepatitis C virus [1] (EC50) was put at 100 µM. The CC50 in the test with Hepatitis C virus [2] was 300 µM.
Turning to `CN(O)c1ncnc2c1ncn2C1O[C@H](CO)[C@@H](O)[C@@]1(C)O` (stereo not given in full), in the test on Hepatitis C virus [1], the EC50 came out at 4 µM. The midpoint of cytotoxicity in the test with Hepatitis C virus [2], the CC50, lay at 300 µM.
In the same order, the values of `C[C@]1(O)C(n2cnc3c2NCN=C3NCCO)O[C@H](CO)[C@H]1O` (stereo not given in full) are 60 µM and 300 µM.
With `C[C@]1(O)C(n2cnc3c(N4CCOCC4)ncnc32)O[C@H](CO)[C@H]1O` (stereo not given in full), the EC50 in the test on Hepatitis C virus [1] came to 100 µM. This molecule also gave a cytotoxic concentration (CC50) in the test on Hepatitis C virus [2] of 300 µM.
For `CCONc1ncnc2c1ncn2C1O[C@H](CO)[C@@H](O)[C@@]1(C)O` (stereo not given in full) the same measures were 30 µM and 300 µM.
For the molecule `COC(=N)c1ncnc2c1ncn2C1O[C@H](CO)[C@@H](O)[C@@]1(C)O` (stereo not given in full), the response with Hepatitis C virus [1] was half-maximal at 120 µM (EC50). In the test on Hepatitis C virus [2], this molecule yielded a CC50 of 300 µM.
Take `CCOc1ccccc1CNc1ncnc2c1ncn2C1O[C@H](CO)[C@@H](O)[C@@]1(C)O` (stereo not given in full): it took 50 µM to reach a half-maximal effect with Hepatitis C virus [1] (EC50). This molecule also registered a CC50 with Hepatitis C virus [2] of 250 µM.
`CCOc1ncnc2c1ncn2C1O[C@H](CO)[C@@H](O)[C@@]1(C)O` (stereo not given in full) yielded an EC50 in the test on Hepatitis C virus [1] of 13 µM. This molecule gave a CC50 in the test on Hepatitis C virus [2] of 300 µM.
In the test with Hepatitis C virus [1], `CSc1ncnc2c1ncn2C1O[C@H](CO)[C@@H](O)[C@@]1(C)O` (stereo not given in full) came in with an EC50 of 11 µM. In the test with Hepatitis C virus [2], this molecule returned a CC50 of 300 µM.
Regarding `CCNC(=O)Nc1ncnc2c1ncn2C1O[C@H](CO)[C@@H](O)[C@@]1(C)O` (stereo not given in full), the EC50 with Hepatitis C virus [1] stood at 80 µM. The same molecule returned a CC50 with Hepatitis C virus [2] of 300 µM.
In turn, `COc1ncnc2c1ncn2C1O[C@H](COP(=O)(OCCSC(=O)C(C)(C)C)OCCSC(=O)C(C)(C)C)[C@@H](O)[C@@]1(C)O` (stereo not given in full) came in with an EC50 in the test with Hepatitis C virus [1] of 0.1 µM. Further, in the test with Hepatitis C virus [2], half-maximal cytotoxicity (CC50) was put at 300 µM.
